Tn6 DDE FP: inhibitors of Tn6 peptide binding to fibrin DD(E), primary screen, biochemical, fluorescence polarization, human fibrin, Tn6 probe; inhibition, % at 8.3 µM; Fibrin DD(E) TRITC-Tn6 fluorescence polarization displacement; Fibrinogen beta chain (Homo sapiens), P02675; 0.21% of 370,000 active; AID 720509, 2013;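 active = inhibition above a per-campaign cutoff: mean of compounds within control limits plus 3 SD, cut at about 15% in these data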;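 also: 0% = median of all compound wells on the plate and 100% = blocking peptide control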
DNA FID counter: compounds displacing fluorescent DNA intercalator, primary screen, artefact control for HCV NS3 helicase inhibitor project, biochemical, FID fluorescence; DNA fluorescent intercalator displacement; inhibition, % at 7.9 µM; 0.17% of 290,000 active; AID 1845, 2009; in the data active = inhibition above about 37%;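 also: 0% = vehicle and 100% = reference compound; higher means more ethidium bromide displaced from hairpin DNA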
PLC-gamma1 inh: PLC-gamma1 enzyme inhibitors, primary screen, biochemical, fluorescence, purified enzyme; fluorogenic substrate; inhibition, % at 12.2 µM; 0.84% of 370,000 active; in the data active = inhibition above about 9.5%
PLCb3 inh: human PLC-beta3 inhibitors, primary screen, biochemical, fluorescence; inhibition, % at 12.2 µM; Purified PLC-beta3, fluorogenic substrate; AID 720704, 2013; 1-phosphatidylinositol 4,5-bisphosphate phosphodiesterase beta-3 (Homo sapiens), Q01970; 0.18% of 370,000 active; in the data active = inhibition above about 11%;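 also: 0% = median of compound wells on plate and 100% = full blocker control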
Target sequence (Q01970 whole entry, looked up): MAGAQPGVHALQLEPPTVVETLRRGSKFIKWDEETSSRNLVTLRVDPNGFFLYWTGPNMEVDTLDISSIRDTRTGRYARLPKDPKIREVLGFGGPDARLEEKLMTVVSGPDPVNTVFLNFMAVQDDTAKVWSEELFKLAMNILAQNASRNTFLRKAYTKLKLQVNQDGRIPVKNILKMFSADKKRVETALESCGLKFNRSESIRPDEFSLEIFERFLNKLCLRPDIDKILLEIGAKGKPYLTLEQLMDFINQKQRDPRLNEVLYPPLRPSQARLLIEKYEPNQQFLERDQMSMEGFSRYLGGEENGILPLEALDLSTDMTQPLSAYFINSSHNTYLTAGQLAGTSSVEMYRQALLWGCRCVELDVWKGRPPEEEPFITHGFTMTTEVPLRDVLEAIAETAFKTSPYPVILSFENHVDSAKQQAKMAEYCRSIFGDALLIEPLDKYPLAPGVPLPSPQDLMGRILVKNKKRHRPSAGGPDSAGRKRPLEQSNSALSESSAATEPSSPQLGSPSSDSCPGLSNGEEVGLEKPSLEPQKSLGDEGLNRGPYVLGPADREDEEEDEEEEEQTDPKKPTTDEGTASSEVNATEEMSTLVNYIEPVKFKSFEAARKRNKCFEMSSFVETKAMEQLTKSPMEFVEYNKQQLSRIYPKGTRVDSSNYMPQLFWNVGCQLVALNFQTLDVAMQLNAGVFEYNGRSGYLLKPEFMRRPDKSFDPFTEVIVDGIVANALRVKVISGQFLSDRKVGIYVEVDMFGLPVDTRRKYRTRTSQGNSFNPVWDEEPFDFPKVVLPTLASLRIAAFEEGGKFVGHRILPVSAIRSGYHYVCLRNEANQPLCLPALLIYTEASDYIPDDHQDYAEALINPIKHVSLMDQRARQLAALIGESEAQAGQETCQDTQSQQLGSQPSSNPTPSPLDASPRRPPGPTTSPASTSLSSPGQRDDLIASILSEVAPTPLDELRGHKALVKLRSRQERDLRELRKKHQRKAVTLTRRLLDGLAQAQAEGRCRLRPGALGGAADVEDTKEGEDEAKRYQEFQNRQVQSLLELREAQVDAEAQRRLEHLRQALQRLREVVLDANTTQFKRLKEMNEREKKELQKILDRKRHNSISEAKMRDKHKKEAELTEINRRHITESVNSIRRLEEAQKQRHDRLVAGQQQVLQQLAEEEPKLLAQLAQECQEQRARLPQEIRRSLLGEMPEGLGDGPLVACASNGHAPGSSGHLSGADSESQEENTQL
Tn7 DDE FP: inhibitors of Tn7 peptide binding to fibrin DD(E), primary screen, biochemical, fluorescence polarization, human fibrin, Tn7 probe; Fibrinogen beta chain (Homo sapiens), P02675; AID 720508, 2013; inhibition, % at 8.3 µM; FP displacement of FITC-Tn7 peptide from fibrin DD(E); 0% = median of compound wells per plate; 0.13% of 370,000 active;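 active = inhibition above the mean of compounds falling within the control limits plus 3 SD of them, cut at about 14% in these data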;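 also: 0% = plate median of compound wells and 100% = 10 µM Aha-Tn7 peptide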
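assay system = human clot-derived fibrin DD(E) complex | quantity = Fibrin-DD(E) at 2 µM final | timing = 10 min preincubation, 3 h with tracer, room temperature | signal = fluorescence polarization | measure = percent inhibition | benchmarks = high control wells with 10 µM unlabelled Aha-Tn7 peptide (full inhibition) | replicates = singlicate testing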
DDE Tn6 FP ctr: counter-screen hit for Tn6 peptide-fibrin DD(E) binding disruption. shares compounds with Tn6 DDE FP. TRITC-Tn6 fluorescence polarization displacement; 0% = median of compound wells, not DMSO. inhibition, % at 8.3 µM. 2% of 680 active. AID 720621;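 active = inhibition above the mean of test compounds lying between the control limits plus 3 SD of those, cut at about 14% in these data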;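 also: 0% = median of compound wells and 100% = wells with Aha-Tn7 blocking peptide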
Tn6 DDE conf: inhibitors of Tn6 peptide binding to fibrin DD(E), confirmation, biochemical, fluorescence polarization, human fibrin, Tn6 probe; shares compounds with Tn6 DDE FP; FP displacement of TRITC-Tn6 peptide from DD(E); 0% = per-plate median of test wells; inhibition, % at 8.3 µM; 10% of 680 active;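 active = inhibition above the mean of compounds lying within the control limits plus 3 SD, cut at about 16% in these data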;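 also: 100% = high control wells holding a competing inhibitor peptide at 10 µM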
* marks the source's active call; other numbers are inactive results; i = inactive; . = not tested or not shown. This is a sample that favours compounds with a hit; in the whole collection about 1.4% have one here.

SMILES	Tn6 DDE FP	DNA FID counter	PLC-gamma1 inh	PLCb3 inh	Tn7 DDE FP	DDE Tn6 FP ctr	Tn6 DDE conf
Nc1cc(=O)[nH]c(SCC(=O)Nc2ccc3c(c2)CCC3)n1	-5.4	-12.5	2.1	-6.4	12.3	.	.
C[C@H]1CN([C@@H](C)CO)C(=O)c2cccc(NC(=O)Nc3ccc(C(F)(F)F)cc3)c2O[C@H]1CN(C)C	-0.8	.	1.3	4.0	-0.3	.	.
CCOCCCNC(=O)C1(O)c2ccccc2NC(=O)N1c1ccc(C)c(C)c1 (configuration not stated)	-1.5	-4.0	6.8	3.1	-1.4	.	.
Cc1ccnc(NC(=O)C2CCCN(S(=O)(=O)c3cnc[nH]3)C2)c1 (configuration not stated)	-4.3	2.3	-2.9	-0.6	-0.2	.	.
O=C(Nc1ccc(Cl)cn1)C1CCN(c2ncnc3c2nc2n3CCCCC2)CC1	17.1*	-49.9	0.8	-10.0	-0.6	-3.2	-3.4
COc1ccc(CCC(=O)Nc2nc3c(s2)CN(C)CC3)cc1OC	82.9*	2.2	-1.6	1.3	1.5	0.3	-2.7
C#CCOCCOCCOCCNc1nc(N2CCOCC2)nc(N2CCN(C(=O)[C@H](Cc3ccc(O)cc3)n3cc([C@@H](N)C(C)CC)nn3)CC2)n1 (some centres not stated)	0.3	18.7	2.5	8.7	-4.1	.	.
CCCCC1=CC2=CC(=O)C(C)(OC(=O)CC)C(=O)C2=CO1 (configuration not stated)	18.3*	.	-62.8	-87.9	-2.6	5.7	0.3
Cc1nc2cc(NS(=O)(=O)c3cccc4cccnc34)ccc2s1	10.9	-24.1	1.8	-1.2	3.2	.	.
CCN1CCN(c2ccc([N+](=O)[O-])c(Sc3nc4ccccc4[nH]3)c2)CC1	0.4	22.5	0.9	-1.4	-1.5	.	.
N#C/C(=C/C1=C(N2CCOCC2)C(=C/c2ccc(Cl)cc2Cl)/CC1)C(=O)Nc1ccccc1F	156.4*	.	-2.2	-1.4	3.6	0.0	11.3
COc1ccc(CNC(=O)CSc2nc3c(oc4ccccc43)c(=O)n2CC2CCCO2)cc1 (configuration not stated)	-2.0	.	5.4	-6.8	9.0	.	.
C=CCn1nnnc1-c1cccc(Cl)c1	-9.2	1.8	3.2	-0.6	2.4	.	.
Cc1cc2cc(CNC(=O)C(C)Oc3ccccc3)ccc2n1C (configuration not stated)	36.5*	-21.4	-12.6	-30.4	-5.7	3.8	4.2
CCN(CC)CCN(C(=O)CCOc1ccccc1)c1nc2ccc(F)cc2s1	15.8*	0.6	2.3	-8.7	4.1	10.4	3.6
COC(=O)c1ccc2c(c1)C(C)(C)C(/C=C/c1ccc(O)cc1)=[N+]2C	63.9*	-14.0	-393.6	i	-28.1	-43.7	-25.2
Cc1ccc(S(=O)(=O)N2CCN(c3nc(C)c4c(c3C#N)CC(C)(C)OC4)CC2)cc1	15.6*	-10.8	-1.2	-2.2	0.8	-0.1	-4.6
O=S(=O)(Nc1ccc(Cl)cc1NS(=O)(=O)c1ccccc1)c1ccccc1	18.9*	.	-3.2	-4.0	9.1	3.7	1.2
Cc1ccc(CN2CCC[C@]3(N[C@H](c4ccccc4)[C@@H]4C(=O)N(Cc5ccccc5)C(=O)[C@@H]43)C2=O)cc1	2.4	.	0.5	-0.1	1.6	.	.
Cc1ccc2nc(-c3cccc(Br)c3)c(CC3CCCCC3)n2c1	7.5	.	-6.1	-16.4	1.4	.	.
Cc1cc2cc(CNC(=O)CC(C)C)ccc2n1C	15.8*	-13.7	-34.2	-40.3	-1.6	-2.3	-13.0
Cc1ccccc1NC(=S)NCc1ccc2c(c1)cc(C)n2C	20.0*	-2.3	-28.1	-36.5	8.8	3.3	-5.3
Cc1cc(C)cc(NC(=S)N2CCN(S(C)(=O)=O)CC2)c1	16.2*	-3.6	-2.5	-2.9	5.9	0.2	0.1
O=C(CCN1CCOCC1)N1CCCC(Nc2ccc(F)cc2)C1 (configuration not stated)	15.2*	-2.3	0.2	-6.3	1.1	-1.7	-12.4
Cc1cnnc2c1-c1nonc1CC2	6.2	-1.6	4.1	-0.1	6.4	.	.
SMILES	Tn6 DDE FP	DNA FID counter	PLC-gamma1 inh	PLCb3 inh	Tn7 DDE FP	DDE Tn6 FP ctr	Tn6 DDE conf
COC(=O)c1ccc2c(c1)C(C)(C)C(/C=C/c1ccc(OC)c(OC)c1OC)=[N+]2C	129.5*	-36.7	-190.3	-280.6	-29.3	-10.9	-16.7
O=c1[nH]c2cc([N+](=O)[O-])ccc2c2cc(Br)ccc12	-3.6	.	-6.5	-14.2	-1.2	.	.
COC(=O)CCCNC(=O)c1ccccn1	-0.7	-0.9	-1.9	-6.6	5.1	.	.
O=S(=O)(c1ccc(Cl)cc1)N1CCN2CCCC2C1 (configuration not stated)	-3.6	-5.7	0.6	-5.4	-3.0	.	.
c1ccc(CNc2c3ccccc3nc3ccccc23)cc1	0.2	27.2	-112.7	-147.5	1.2	.	.
CCOc1cc2[nH]c(=S)n(C3CC3)c(=O)c2cc1OCC	10.2	-7.9	-2.6	-9.5	7.4	.	.
COc1ccc(CCC(=O)Nc2nccs2)cc1OC	-3.1	-5.7	-0.1	-0.3	-2.8	.	.
CC/C(=C\C(=O)c1ccncc1)Nc1ccc(O)cc1	45.7*	-108.8	-19.5	-22.0	3.7	-1.9	-4.5
O=C(Cn1cc([N+](=O)[O-])cn1)N1CCc2ccccc2C1	15.5*	0.6	0.0	-5.3	5.5	-6.6	-10.1
CC(=O)c1cccc(N=C2NC(=O)CS2)c1	2.6	0.8	-0.4	1.2	2.3	.	.
COc1ccc2c(C#N)c3ccccn3c2c1	6.6	7.3	i	i	9.0	.	.
Cc1ccc(C(=O)NCC(=O)OC(C)C(=O)NC2CCCc3ccccc32)cc1 (configuration not stated)	15.7*	.	0.9	-6.8	6.2	4.0	-4.9
COc1ccc(C(CNC(=O)C(=O)NC2CCCCC2)N2CCN(C)CC2)cc1 (configuration not stated)	15.9*	.	2.8	-1.0	-3.1	4.1	-1.0
CC(C1CC1)N(Cc1ccccc1)C(=O)NC(=O)c1ccccc1 (configuration not stated)	17.9*	1.9	0.5	-3.6	-0.4	0.2	0.8
COc1ccccc1NS(=O)(=O)c1cccc(C(=O)N2CCN(C(=O)c3ccco3)CC2)c1	16.5*	.	0.9	-6.3	5.5	0.1	1.2
Cc1noc(C)c1NC(=O)N(C)C[C@H]1OCc2cnnn2CCCC(=O)N([C@H](C)CO)C[C@@H]1C	1.3	.	3.7	3.8	0.0	.	.
O=C(COC(=O)CCCCCN=C1NS(=O)(=O)c2ccccc21)Nc1ccc(Cl)c(Cl)c1	28.9*	-9.4	2.6	5.0	1.3	6.9	5.2

Compound activity from PubChem BioAssay.
